Measured values: ChEMBL document CHEMBL5257157, “Biological evaluation of novel amidino substituted coumarin-benzazole hybrids as promising therapeutic agents” (RSC Med Chem, 2023)
pEC50, pIC50: −log10 of the molar value.

Experiments:
CAPAN-1 = assay: Antiproliferative activity against human CAPAN-1 cells assessed as inhibition of cell growth incubated for 72 hrs by CellTiter96 Aqueous One Solution cell proliferation assay; format: functional, cell-based; details: CAPAN-1, 72 h
NCI-H460 = assay: Antiproliferative activity against human NCI-H460 cells assessed as inhibition of cell growth incubated for 72 hrs by CellTiter96 Aqueous One Solution cell proliferation assay; format: functional, cell-based; details: NCI-H460, 72 h
[1] = Antiviral activity against HCoV-NL63 infected in human Huh-7 cells assessed as inhibition of virus-induced cytopathogenic effect incubated for 3 to 7 days by MTS assay; format: functional, cell-based; details: Human coronavirus NL63, Huh-7
[2] = Antiproliferative activity against human DND41 cells assessed as inhibition of cell growth incubated for 72 hrs by CellTiter96 Aqueous One Solution cell proliferation assay; format: functional, cell-based; details: DND41, 72 h
[3] = Antioxidant activity assessed as ABTS radical scavenging activity incubated for 5 mins by absorbance based microplate reader analysis; format: functional
How it was run: (§1)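 Pure compounds tested in three colorimetric antioxidant assays, each run alongside the reference BHT. […] ABTS: direct reaction with ABTS•+ radical cation, reported as IC50. DPPH: scavenging of the stable DPPH radical by proton or electron donation, reported as IC50. FRAP: reducing power, expressed as mmolFe2+/mmolC.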

Huh-7 = assay: Cytotoxicity against human Huh-7 cells assessed as inhibition of cell growth incubated for 72 hrs by CellTiter96 Aqueous One Solution cell proliferation assay; format: functional
[4] = Antioxidant activity assessed as DPPH radical scavenging activity incubated for 5 mins by absorbance based microplate reader analysis; format: functional; how it was run: as §1
HL-60 = assay: Antiproliferative activity against human HL-60 cells assessed as inhibition of cell growth incubated for 72 hrs by CellTiter96 Aqueous One Solution cell proliferation assay; format: functional, cell-based; details: HL-60, 72 h
Sindbis virus = assay: Antiviral activity against Sindbis virus infected in human Huh-7 cells assessed as inhibition of virus-induced cytopathogenic effect incubated for 3 to 7 days by MTS assay; format: functional, organism-based
Influenza A virus [5] = assay: Antiviral activity against influenza virus H1N1 infected in dog MDCK cells assessed as inhibition of virus-induced cytopathogenic effect incubated for 3 to 7 days by MTS assay; format: functional, organism-based
Human coronavirus OC43 = assay: Antiviral activity against HCoV-OC43 infected in human HEL 299 cells assessed as inhibition of virus-induced cytopathogenic effect incubated for 3 to 7 days by MTS assay; format: functional, organism-based; details: Betacoronavirus 1, HEL 299
Zika virus = assay: Antiviral activity against Zika virus Mr776 infected in human Huh-7 cells assessed as inhibition of virus-induced cytopathogenic effect incubated for 3 to 7 days by MTS assay; format: functional, organism-based; details: Mr776, Huh-7
[6] = Antioxidant activity assessed as reduction of Fe3+ complex to Fe2+ analogue by measuring mmolFe2+/mmolc by FRAP assay; format: functional; how it was run: as §1
Z-138 = assay: Antiproliferative activity against human Z138 cells assessed as inhibition of cell growth incubated for 72 hrs by CellTiter96 Aqueous One Solution cell proliferation assay; format: functional, cell-based; details: Z-138, 72 h
[7] = test system: Respiratory syncytial virus; assay: Antiviral activity against RSV infected in human HEL 299 cells assessed as inhibition of virus-induced cytopathogenic effect incubated for 3 to 7 days by MTS assay; format: functional, organism-based
K562 = assay: Antiproliferative activity against human K562 cells assessed as inhibition of cell growth incubated for 72 hrs by CellTiter96 Aqueous One Solution cell proliferation assay; format: functional, cell-based; details: K562, 72 h
[8] = Cytotoxicity against human HEL 299 cells assessed as inhibition of cell growth incubated for 72 hrs by CellTiter96 Aqueous One Solution cell proliferation assay; format: toxicity, cell-based
Influenza A virus [9] = assay: Antiviral activity against influenza virus H3N2 infected in dog MDCK cells assessed as inhibition of virus-induced cytopathogenic effect incubated for 3 to 7 days by MTS assay; format: functional, organism-based
[10] = Cytotoxicity against dog MDCK cells assessed as inhibition of cell growth incubated for 72 hrs by CellTiter96 Aqueous One Solution cell proliferation assay; format: toxicity, cell-based, Canis lupus familiaris
Human coronavirus 229E = assay: Antiviral activity against HCoV-229E infected in human HEL 299 cells assessed as inhibition of virus-induced cytopathogenic effect incubated for 3 to 7 days by MTS assay; format: functional, organism-based
Human alphaherpesvirus 1 = assay: Antiviral activity against HSV-1 KOS infected in human HEL 299 cells assessed as inhibition of virus-induced cytopathogenic effect incubated for 3 to 7 days by MTS assay; format: functional, organism-based; details: Human alphaherpesvirus 1, KOS
Yellow fever virus = assay: Antiviral activity against Yellow fever virus 17D infected in human Huh-7 cells assessed as inhibition of virus-induced cytopathogenic effect incubated for 3 to 7 days by MTS assay; format: functional, organism-based
Influenza B virus = assay: Antiviral activity against influenza B virus infected in dog MDCK cells assessed as inhibition of virus-induced cytopathogenic effect incubated for 3 to 7 days by MTS assay; format: functional, organism-based
LN-229 = assay: Antiproliferative activity against human LN-229 cells assessed as inhibition of cell growth incubated for 72 hrs by CellTiter96 Aqueous One Solution cell proliferation assay; format: functional, cell-based; details: LN-229, 72 h

SMILES	pIC50 (CAPAN-1)	pIC50 (NCI-H460)	pEC50 [1]	pIC50 [2]	pIC50 [3]	CC50 (Huh-7) [µM]	pIC50 (HL-60)	pEC50 (Sindbis virus)	pEC50 (Influenza A virus [5])	pEC50 (Human coronavirus OC43)	pEC50 (Zika virus)	pIC50 (Z-138)	pEC50 [7]	pIC50 (K562)	CC50 at 72 h [8] [µM]	pEC50 (Influenza A virus [9])	CC50 at 72 h [10] [µM]	pEC50 (Human coronavirus 229E)	pEC50 (Yellow fever virus)	pEC50 (Influenza B virus)	also measured
O=c1oc2ccc(Br)cc2c(Cl)c1-c1nc2cc(C3=NCCN3)ccc2[nH]1	4.52	< 4.00	< 4.00	5.21	3.59	2.3	4.30	< 4.00	4.79	< 4.00	< 4.00	5.19	< 4.00	5.01	51.6	< 4.00	59	< 4.00	< 4.00	< 4.00	pIC50 [4]: 3.89; Activity [6]: 130 mmol/mmol; pEC50 (Human alphaherpesvirus 1): < 4.00; pIC50 (LN-229): 4.39
CCC(CC)COC(=O)[C@H](C)N[P@](=O)(OC[C@H]1O[C@@](C#N)(c2ccc3c(N)ncnn23)[C@H](O)[C@@H]1O)Oc1ccccc1 [REMDESIVIR]			7.52			> 10		< 5.00		7.22	6.15		7.52		> 10			7.22	5.21		
O=c1oc2ccc(Br)cc2c(Cl)c1-c1nc2cc(C3=NCCCN3)ccc2[nH]1	4.27	< 4.00	< 4.00	4.31	3.44	> 100	< 4.00	4.23	4.36	4.11	5.03	4.28	4.13	4.23	> 100	4.29	> 100	< 4.00	4.95	5.05	pIC50 [4]: 3.96; Activity [6]: 95.1 mmol/mmol; pEC50 (Human alphaherpesvirus 1): < 4.00; pIC50 (LN-229): < 4.00
O=c1oc2ccccc2c(Cl)c1-c1nc2cc(C3=NCCN3)ccc2[nH]1	4.00	< 4.00	< 4.00	4.44	3.43	85	4.25	< 4.00	< 4.00	< 4.00	< 4.00	4.30	< 4.00	< 4.00	99.5	< 4.00	92.1	< 4.00	< 4.00	< 4.00	pIC50 [4]: 3.36; Activity [6]: 35.1 mmol/mmol; pEC50 (Human alphaherpesvirus 1): < 4.00; pIC50 (LN-229): < 4.00
Cc1ccc2oc(=O)c(-c3nc4cc(C5=NCCN5)ccc4[nH]3)c(Cl)c2c1	4.99	4.50	< 4.00	5.24	3.46	< 0.8	4.67	< 4.00	< 4.00	< 4.00	< 4.00	5.19	< 4.00	5.00	77	< 4.00	10	< 4.00	< 4.00	< 4.00	pIC50 [4]: 3.72; Activity [6]: 47.1 mmol/mmol; pEC50 (Human alphaherpesvirus 1): < 4.00; pIC50 (LN-229): 5.04
COc1cc([C@@H]2c3cc4c(cc3[C@@H](O[C@@H]3O[C@@H]5CO[C@@H](C)O[C@H]5[C@H](O)[C@H]3O)[C@H]3COC(=O)[C@H]23)OCO4)cc(OC)c1O [ETOPOSIDE]	5.84	5.44		5.55			6.38					6.07		5.75							pIC50 (LN-229): 6.37
Cc1cc(C(C)(C)C)c(O)c(C(C)(C)C)c1 [BUTYLATED HYDROXYTOLUENE]					3.74																pIC50 [4]: 4.60
CC(=O)N[C@H]1[C@H]([C@H](O)[C@H](O)CO)OC(C(=O)O)=C[C@@H]1NC(=N)N [ZANAMIVIR]									7.00							4.77	> 100			7.30	
O=c1[nH]c(=O)n([C@H]2C[C@H](O)[C@@H](CO)O2)cc1/C=C/Br [BRIVUDINE]															> 100						pEC50 (Human alphaherpesvirus 1): 7.30
CC(N)C12CC3CC(CC(C3)C1)C2 (stereo not drawn) [RIMANTADINE]									5.30							7.30	> 100			< 4.00	
CCN(CC)c1ccc2cc(-c3nc4ccc(C5=NCCN5)cc4s3)c(=O)oc2c1	4.09	< 4.00	< 4.00	4.99	2.66	54.2	< 4.00	< 4.00	< 4.00	4.16	< 4.00	4.95	< 4.00	4.18	> 100	< 4.00	64.2	< 4.00	< 4.00	< 4.00	Activity [6]: 2.84 mmol/mmol; pEC50 (Human alphaherpesvirus 1): 4.32; pIC50 (LN-229): < 4.00
NC(=O)c1ncn([C@@H]2O[C@H](CO)[C@@H](O)[C@H]2O)n1 [RIBAVIRIN]			< 3.60			8.9			4.98		< 3.60		4.97		> 250	5.40	67	4.08	< 3.60	5.55	
